One may read the IC50 as the concentration that gives 50% inhibition. Read a high IC50 as a need for much substance. Usually MIC stands for the lowest concentration found to suppress growth.

For 33 compounds, IC50 and MIC results are on record in ChEMBL document CHEMBL1127651, “Molecular requirements for the inhibition of the tetracycline antiport protein and the effect of potent inhibitors on the growth of tetracycline-resistant bacteria” (J Med Chem, 1994).

In test [1] the test system is Escherichia coli. Put plainly: (§1) Inhibitory activity against tetracycline uptake in everted membrane vesicles derived from Tc-resistant Escherichia coli bearing class B tetracycline resistance efflux protein (Tet). It counts as functional. The essentials:
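Everted inner membrane vesicles from E. coli D1-209 carrying plasmid R222 (class B Tc determinant on Tn10), energized with Li lactate; test compound added together with [³H]Tc. Accumulated [³H]Tc read at 2.5 min after energization, compared with uptake without analogue; CCCP-deenergized vesicles served as the negative control. IC50 = concentration giving 50% inhibition of uptake. Separately screened for disruption of the pH gradient by acridine orange fluorescence in vesicles from isogenic Tc-susceptible cells.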

In test [2] the test system is Enterococcus faecalis. Description: Minimum inhibitory activity against tetracycline-susceptible Enterococcus faecalis strain ATCC 9790. It counts as functional. The essentials: (§2)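 Broth dilution MIC in Luria broth. Two-fold dilutions from a 10 mg/mL stock in H₂O or 1:1 H₂O/MeOH, test range 200–0.030 µg/mL, incubated 18–20 h at 37 °C. MIC = lowest amount inhibiting growth.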

In test [3] the test system is Enterococcus faecalis. Description: Minimum inhibitory activity against tetracycline-susceptible Enterococcus faecalis strain ATCC 9790 (Tet L on plasmid MV158). It counts as functional. As to conditions: in the assay text read “tetracycline-resistant” for “tetracycline-susceptible”. Put shortly: (§3)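 Inoculum about 10⁶ cfu/mL into two-fold dilutions from 200 to 0.030 µg/mL, made from a 10 mg/mL stock in H₂O or 1:1 H₂O/MeOH. Incubated 18–20 h at 37 °C; MIC = amount inhibiting growth.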

In test [4] the test system is Escherichia coli. Description: Minimum inhibitory activity against tetracycline-susceptible Escherichia coli strain ML308-225. It counts as functional. The essentials: as §2
The subject of test [5] is Escherichia coli. Description: Minimum inhibitory activity against tetracycline-susceptible Escherichia coli strain ML308-225 (Tet B on plasmid R222). It counts as functional. The essentials: as §3
In test [6] the test system is Staphylococcus aureus. Put plainly: Minimum inhibitory activity against tetracycline-susceptible Staphylococcus aureus strain RN450 (Tet K on plasmid pT181). It counts as functional. The essentials:
as §3

Test [7] deals with Escherichia coli. Description: Minimum inhibitory activity against tetracycline-susceptible Escherichia coli strain D31m4. It counts as functional. Put shortly:
as §2

Test [8] concerns Staphylococcus aureus. Put plainly: Minimum inhibitory activity against tetracycline-susceptible Staphylococcus aureus strain RN450. It counts as functional. The essentials: as §2
Test [9] relates to Escherichia coli. Put plainly: Minimum inhibitory activity against tetracycline-susceptible Escherichia coli strain D31m4 (Tet B on plasmid pHCMI). It counts as functional. As to conditions: in the assay text read “tetracycline-resistant” for “tetracycline-susceptible”. Put shortly:
as §3

For test [10], the system named is Escherichia coli. Description: Minimum inhibitory activity against tetracycline-susceptible Escherichia coli strain ML308-225 (Tet B on plasmid R222) in combination with doxycycline; No effect. It counts as functional, organism-based.
For test [11], the system named is Escherichia coli. Description: Minimum inhibitory activity against tetracycline-susceptible Escherichia coli strain ML308-225 (Tet A on plasmid pIP15). It counts as functional. Put shortly:
as §3

For test [12], the system named is Escherichia coli. Put plainly: Minimum inhibitory activity against tetracycline-susceptible Escherichia coli strain ML308-225 (Tet B on plasmid R222) in combination with doxycycline; no effect. It counts as functional, organism-based.
The test system of test [13] is Escherichia coli. Description: Growth inhibitory activity against tetracycline-resistant ML308-225 bacterial strain of Escherichia coli. It counts as functional, organism-based. Put shortly: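 MIC by two-fold broth dilution in Luria broth from a 10 mg/mL stock, test range 200 to 0.030 µg/mL. Compounds dissolved in H2O or 1:1 H2O/MeOH. Inoculum about 10⁶ cfu/mL. Incubated 18–20 h at 37 °C. MIC taken as the lowest amount that inhibited growth.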

Test [14] relates to Escherichia coli. The test is described as §1. It counts as functional. The essentials:
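Everted inner-membrane vesicles from E. coli D1-209 carrying plasmid R222 (class B Tet on Tn10). Vesicles energized with Li lactate and given [³H]Tc together with the analogue. Accumulation read at 2.5 min against uptake without analogue. CCCP-deenergized vesicles served as negative control. IC50 is the concentration giving 50% inhibition of [³H]Tc uptake.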
This is another data set of the same source.

Converted amounts (≈) assume the structure as drawn. The source made the active and inactive calls. The rule behind the calls is not given here.

With `CN(C)[C@@H]1C(=O)C(C(N)=O)=C(O)[C@@]2(O)C(O)=C3C(=O)c4c(O)cccc4[C@H](CS)C3[C@H](O)C12` (stereo partly specified), the IC50 in test [1] was found to be 4.6 µM.
With `COC(C(=O)[C@@H](O)C(C)O)C1Cc2cc3cc(O)c(C)c(O)c3c(O)c2C(=O)C1O` (stereo partly specified), in [1], the IC50 was over 100 µM.
`CCCSC[C@H]1c2cccc(O)c2C(=O)C2=C(O)[C@]3(O)C(O)=C(C(N)=O)C(=O)[C@@H](N(C)C)C3[C@@H](O)C21` (stereo partly specified): the MIC in test [2] is 1.25 µg/mL (≈ 2.41 µM); in test [3] it was 1.56 µg/mL (≈ 3.01 µM); in test [4], 40 µg/mL (≈ 77.1 µM); in [5], over 50 µg/mL; in test [6], 12.5 µg/mL (≈ 24.1 µM); in [7], 10 µg/mL (≈ 19.3 µM). Moreover, the MIC in [8] is 0.6 µg/mL (≈ 1.16 µM); in test [9], 12.5 µg/mL (≈ 24.1 µM); in test [11], over 50 µg/mL. Also, the MIC result in [10] is “inactive”.
In test [1], `Cc1cc(O)c2c(c1O)C(=O)c1cc(O)cc(O)c1C2=O` [CATENARIN] registered an IC50 of over 150 µM.
With `O=CCC1CC(=O)c2c(O)cccc2S1` (stereo unspecified), the IC50 in [1] is over 75 µM.
The same measure, in the same setting: the value for `COC(=O)C12Oc3ccc(-c4ccc5c(c4O)C(O)=C4C(=O)CC(C)C(O)C4(C(=O)OC)O5)c(O)c3C(O)=C1C(=O)CC(C)C2O` (stereo unspecified) was over 75 µM; that for `COC(C(=O)[C@@H](O)[C@@H](C)O)C1Cc2cc3cc(O)cc(O)c3c(O)c2C(=O)C1O` (stereo partly specified) was over 100 µM.
For the compound `O=CCC1CC(=O)c2c(O)ccc(Cl)c2S1` (stereo unspecified), the IC50 in [1] was over 75 µM.
In test [1], `CC(=O)OC1=CC[C@H]2CC3C(=C(O)c4c(O)cccc4C3O[Si](C)(C)C(C)(C)C)C(=O)[C@H]2C1` (stereo partly specified) came in with a half-maximal inhibitory concentration (IC50) of over 150 µM.
In test [1], `CN(C)c1ccc(O)c2c1CC1CC3[C@H](N(C)C)C(=O)C(C(N)=O)=C(O)[C@@]3(O)C(O)=C1C2=O` (stereo partly specified) displayed an IC50 of 2.3 µM.
For `CN(C)[C@@H]1C(=O)C(C(N)=O)=C(O)[C@@]2(O)C(=O)C3(F)C(=O)c4c(O)cccc4CC3CC12` (stereo partly specified), the half-maximal inhibitory concentration (IC50) in test [1] was over 75 µM.
On to `COc1cc(O)c2c(c1)C(=O)c1cc3c(c(O)c1C2=O)C(OC1OC(C)C(O)C(O)C1OC)C(OC)C(C)(O)C3=O` (stereo unspecified), for which the IC50 in test [1] was over 75 µM.
In turn, `CC(=O)OC1=C(Sc2ccccc2)C[C@H]2Cc3cc4cccc(O)c4c(O)c3C(=O)[C@H]2C1` returned an IC50 in test [1] of over 150 µM.
`COC(=O)c1c(O)cccc1CC1CC(=O)[C@@]2(O)C(O)=C(C(N)=O)C(=O)[C@@H](N(C)C)C2C1` (stereo partly specified): in test [1], the IC50 was over 75 µM.
The same measure, in the same setting: to `O=C(O)CC1CC(=O)c2c(O)ccc(Cl)c2S1` (stereo unspecified) belongs over 150 µM; to `CC(=O)C1CCC2C(=O)C3=C(O)c4c(O)ccc(O)c4CC3CC2C1` (stereo unspecified), over 75 µM.
In test [1], `CC(=O)Oc1cccc2c1C(=O)C1=C(O)[C@]3(OC(C)=O)C(O)=C(C(N)=O)C(=O)[C@@H](N(C)C)C3CC1[C@]2(C)O` (stereo partly specified) yielded an IC50 of over 75 µM.
On the same count and under the same terms, the value for `O=C1c2ccc(O)c(O)c2C(=O)c2c(O)ccc(O)c21` [QUINALIZARIN] was over 150 µM.
`COc1cc(O)c2c(c1)C(=O)c1cc3c(c(O)c1C2=O)C(OC1OC(C)C(OC)C(O)C1OC)C(OC)C(C)(O)C3=O` (stereo unspecified) came in with an IC50 in [1] of over 75 µM.
Take `COc1ccc(Cl)c2c1C(=O)CC(CC(=O)O)S2` (stereo unspecified): the IC50 in test [1] was over 150 µM.
Regarding `CN(C)[C@@H]1C(=O)C(C(N)=O)=C(O)[C@@]2(O)C(O)=C3C(=O)c4c(O)cccc4[C@H](CSCCC(=O)O)C3CC12` (stereo partly specified), the MIC is 10 µg/mL (≈ 18.8 µM) in [2]; 3.12 µg/mL (≈ 5.86 µM) in test [3]; over 40 µg/mL in [4]; over 50 µg/mL in [5]; 12.5 µg/mL (≈ 23.5 µM) in test [6]; 20 µg/mL (≈ 37.6 µM) in test [7]. For the same compound, the results for the MIC in test [8], in test [9] and in test [11] were 2.5 µg/mL (≈ 4.69 µM), over 50 µg/mL and over 50 µg/mL, respectively. The MIC result in test [12] was “inactive”.
Compound `COc1cccc2c1C(=O)c1c(O)c3c(c(O)c1C2=O)C[C@@](O)(C(=O)CO)C[C@@H]3O[C@H]1C[C@H](N)[C@H](O)[C@H](C)O1` [DOXORUBICIN] gave an IC50 in [1] of over 75 µM.
For `CN(C)[C@@H]1C(=O)C(C(N)=O)=C(O)[C@@]2(O)C(O)=C3C(=O)c4c(O)cccc4[C@H](CSCCCCl)C3[C@H](O)C12` (stereo partly specified), the MIC is 0.6 µg/mL (≈ 1.08 µM) in test [2]; 1.56 µg/mL (≈ 2.82 µM) in test [3]; 10 µg/mL (≈ 18.1 µM) in test [4]; over 50 µg/mL in [5]; 6.25 µg/mL (≈ 11.3 µM) in test [6]; 2.5 µg/mL (≈ 4.52 µM) in test [7]. Also, the MIC in [8] was 0.6 µg/mL (≈ 1.08 µM); in test [9], 6.25 µg/mL (≈ 11.3 µM); in test [11], 50 µg/mL (≈ 90.4 µM). The compound further had an IC50 in [1] of 0.6 µM. The MIC result in test [10] was “inactive”.
Compound `CN(C)[C@@H]1C(=O)C(C(N)=O)=C(O)[C@@]2(O)C(O)=C3C(=O)c4c(O)cccc4SC3CC12` (stereo partly specified) gave an IC50 in [1] of 4.6 µM.
In the case of `C[C@H]1c2cccc(O)c2C(=O)C2=C(O)[C@]3(O)C(=O)C(C(N)=O)=C(O)[C@@H](N(C)C)[C@@H]3[C@@H](O)[C@@H]21.O` [DOXYCYCLINE], the MIC in test [2] is 0.25 µg/mL; in [3], 6.25 µg/mL; in test [5], over 50 µg/mL; in test [14], 0.5 µg/mL; in [6] it was 12.5 µg/mL; in [7], 0.5 µg/mL. Moreover, the figures for the MIC in [8], in [9] and in test [11] were 0.25 µg/mL, 12.5 µg/mL and 50 µg/mL, respectively. Moreover, the results for the IC50 in test [13] and in [1] were 9.2 µM and over 75 µM, respectively.
As for `CN(C)[C@@H]1C(=O)C(C(N)=O)=C(O)[C@@]2(O)C(O)=C3C(=O)c4c(O)cccc4[C@H](C[S+]([O-])c4ccccc4)C3CC12` (stereo partly specified), in [1], half-maximal inhibition (IC50) required 0.7 µM.
Compound `CN(C)c1ccc2c(c1O)C(=O)C1=C(O)[C@]3(O)C(O)=C(C(N)=O)C(=O)[C@@H](N(C)C)C3CC1C2` (stereo partly specified) had an IC50 in test [1] of 15.4 µM.
On the same count and under the same terms, to `C=C1c2cccc(O)c2C(=O)C2(Cl)C(=O)[C@]3(O)C(O)=C(C(N)=O)C(=O)[C@@H](N(C)C)C3CC12` (stereo partly specified) belongs over 75 µM.
With `CN(C)[C@@H]1C(=O)C(C(N)=O)=C(O)[C@@]2(O)C(O)=C3C(=O)c4c(ccc([N+](=O)[O-])c4O)CC3CC12` (stereo partly specified), 12.3 µM corresponded to half-maximal inhibition in [1] (IC50).
`CN(C)[C@@H]1C(=O)C(C(N)=O)=C(O)[C@@]2(O)C(=O)C3C(=O)c4c(O)ccc(Cl)c4[C@@](C)(O)C3CC12` (stereo partly specified): in [1], the IC50 was over 75 µM.
`CC(=O)SC[C@H]1c2cccc(O)c2C(=O)C2=C(O)[C@]3(O)C(O)=C(C(N)=O)C(=O)[C@@H](N(C)C)C3[C@@H](O)C21` (stereo partly specified) gave an IC50 in [1] of 4.6 µM.
In [1], `COc1cc(O)c2c(c1Cl)CC1CC3[C@H](N(C)C)C(=O)C(C(N)=O)=C(O)[C@@]3(O)C(O)=C1C2=O` (stereo partly specified) displayed an IC50 of 19.5 µM.
On the same count and under the same terms, the value for `CC1CC(=O)C2=C(O)c3c(O)ccc(O)c3CC2C1` (stereo unspecified) was over 130 µM.
